In data set [1] the test system is Plasmodium falciparum. The data set can be described thus: Antiplasmodial activity against chloroquine-resistant Plasmodium falciparum K1 after 24 hrs by [3H]hypoxanthine incorporation assay. It counts as functional, organism-based. Put shortly:
(§1)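 Antiplasmodial testing was done at the Swiss Tropical and Public Health Institute. Chloroquine, the reference drug, was tested as its diphosphate salt.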

Data set [2] concerns Plasmodium falciparum. The data set can be described thus: Antiplasmodial activity against chloroquine-resistant Plasmodium falciparum W2 after 24 hrs by [3H]hypoxanthine incorporation assay. Format: functional, organism-based. Put shortly: as §1
Data set [3] deals with Plasmodium falciparum. Briefly: Antiplasmodial activity against chloroquine-sensitive Plasmodium falciparum 3D7 after 24 hrs by [3H]hypoxanthine incorporation assay. Format: functional, organism-based. The essentials:
as §1

Data set [4] is described as follows: Kinetic solubility of the compound in phosphate buffered saline at pH 7.4 after 2 hrs by HPLC analysis. Particulars: read-out: Kinetic_solubility; call rule not given here. Format: physicochemical.
Data set [5] is described as follows: Kinetic solubility of the compound in 0.01 M HCl at pH 2 after 2 hrs by HPLC analysis. It counts as physicochemical. To be noted: read-out: Kinetic_solubility.
Data set [6] concerns Plasmodium falciparum. Briefly: Resistance index, ratio of IC50 for chloroquine-resistant Plasmodium falciparum K1 to IC50 for chloroquine-sensitive Plasmodium falciparum 3D7. It counts as functional.
Data set [7] in a line: Hepatic extraction ratio in human liver microsomes at 1 uM after 40 mins. It counts as ADME. To be noted: read-out: ERH. (In general: Microsomes from liver hold many membrane-bound enzymes, among them those of drug oxidation.)
The subject of data set [8] is Mus musculus. Briefly: AUC (0 to infinity) in C57BL/6 mouse at 40 mg/kg, po. Format: ADME, organism-based, Plasma. Set-up: time infinity, dose 40 mg/kg, route oral. Particulars: in vivo. Put shortly: (§2)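 Healthy male C57/BL6 mice received a single intravenous dose (2.5 or 5.0 mg/kg) or oral dose (20 or 40 mg/kg). Plasma concentrations were followed over time to give AUC0-∞ in min·μmol/L, alongside t1/2, CL, Vd, Vss, Cmax, Tmax and oral bioavailability. Values are means of five animals.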

Data set [9] has as its system Plasmodium berghei. The data set can be described thus: Antimalarial activity against Plasmodium berghei ANKA infected in C57BL/6 mouse assessed as reduction in parasitemia at 20 mg/kg, po qd for 4 days measured on day 7 by light microscopic analysis relative to control. Further details: scale not given: the % may be the effect or the level left. Format: functional. The essentials:
(§3)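 Male C57/BL6 mice were infected with P. berghei ANKA and dosed orally once daily for four days at 1, 10, 5 or 20 mg/kg, with 5 mice per dose group. The negative control received blank formulation solution. Blood smears were taken on days 3, 5 and 7, and parasitemia was read by light microscopy. The result is % parasitemia reduction on day 7 versus placebo.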

Data set [10] is described as follows: Hepatic extraction ratio in mouse liver microsomes at 1 uM after 40 mins. It counts as ADME, Microsome. To be noted: read-out: ERH.
The test system of data set [11] is Plasmodium berghei. The data set can be described thus: Antimalarial activity against Plasmodium berghei ANKA infected in C57BL/6 mouse assessed as reduction in parasitemia at 10 mg/kg, po qd for 4 days measured on day 7 by light microscopic analysis relative to control. Further details: scale not given: the % may be the effect or the level left. Format: functional. The essentials:
as §3

For data set [12], the system named is Mus musculus. The data set can be described thus: AUC (0 to infinity) in C57BL/6 mouse at 2.5 mg/kg, iv. Format: ADME, organism-based, Plasma. To be noted: in vivo. Further details: time infinity, dose 2.5 mg/kg, route intravenous. The essentials:
as §2

Data set [13] deals with Plasmodium berghei. The data set can be described thus: Antimalarial activity against Plasmodium berghei ANKA infected in C57BL/6 mouse assessed as reduction in parasitemia at 5 mg/kg, po qd for 4 days measured on day 7 by light microscopic analysis relative to control. Format: functional. Set-up: scale not given: the % may be the effect or the level left. Put shortly: as §3

Data set [14] has as its system Mus musculus. Briefly: AUC (0 to infinity) in C57BL/6 mouse at 5 mg/kg, iv. Format: ADME, organism-based, Plasma. Set-up: dose 5 mg/kg, route intravenous, time infinity. To be noted: in vivo. Put shortly:
as §2

For data set [15], the system named is Liver microsome. The data set can be described thus: Drug metabolism in rat liver microsomes assessed as 2-(5-((4-chlorophenyl)(2-(7-chloroquinolin-4-ylamino)ethylamino)methyl)-1H-tetrazol-1-yl)-2-methylpropan-1-ol level at 5 uM after 1 hr by LC-MS/MS analysis. It counts as ADME.
The subject of data set [16] is Liver microsome. The data set can be described thus: Drug metabolism in human liver microsomes assessed as 4-(2-((1-tert-butyl-1H-tetrazol-5-yl)(4-chlorophenyl)methylamino)ethylamino)-7-chloroquinoline 1-oxide level at 5 uM after 1 hr by LC-MS/MS analysis. Format: ADME.
For data set [17], the system named is Liver microsome. Briefly: Drug metabolism in human liver microsomes assessed as 2-(5-((4-chlorophenyl)(2-(7-chloroquinolin-4-ylamino)ethylamino)methyl)-1H-tetrazol-1-yl)-2-methylpropan-1-ol level at 5 uM after 1 hr by LC-MS/MS analysis. It counts as ADME.
Data set [18] relates to Plasmodium berghei. Briefly: Antimalarial activity against Plasmodium berghei ANKA infected in C57BL/6 mouse assessed as reduction in parasitemia at 1 mg/kg, po qd for 4 days measured on day 7 by light microscopic analysis relative to control. It counts as functional. Set-up: scale not given: the % may be the effect or the level left. The essentials: as §3
Data set [19] in a line: Drug metabolism in hepatocytes (unknown origin) assessed as 4-(2-((1-tert-butyl-1H-tetrazol-5-yl)(4-chlorophenyl)methylamino)ethylamino)-7-chloroquinoline 1-oxide level at 5 uM after 6 hrs by LC-MS/MS analysis. It counts as ADME, cell-based, Hepatocyte.
Data set [20] relates to Liver microsome. The data set can be described thus: Drug metabolism in rat liver microsomes assessed as 4-(2-((1-tert-butyl-1H-tetrazol-5-yl)(4-chlorophenyl)methylamino)ethylamino)-7-chloroquinoline 1-oxide level at 5 uM after 1 hr by LC-MS/MS analysis. Format: ADME.
Data set [21] concerns Mus musculus. The data set can be described thus: AUC (0 to infinity) in C57BL/6 mouse at 20 mg/kg, po. Particulars: in vivo. Format: ADME, organism-based, Plasma. Set-up: time infinity, dose 20 mg/kg, route oral. The essentials: as §2
The nature of data set [22]: Drug metabolism in hepatocytes (unknown origin) assessed as 2-(5-((4-chlorophenyl)(2-(7-chloroquinolin-4-ylamino)ethylamino)methyl)-1H-tetrazol-1-yl)-2-methylpropan-1-ol level at 5 uM after 6 hrs by LC-MS/MS analysis. It counts as ADME, cell-based, Hepatocyte.
The next data set relates to CHO. The data set can be described thus: Cytotoxicity against CHO cells. Particulars: Cricetulus griseus. Format: cell-based.
The test system of data set [23] is Plasmodium berghei. The data set can be described thus: Antimalarial activity against Plasmodium berghei ANKA infected in C57BL/6 mouse assessed as reduction in parasitemia at 15 mg/kg, po qd for 4 days measured on day 7 by light microscopic analysis relative to control. Further details: scale not given: the % may be the effect or the level left. Format: functional.

By IC50 is commonly meant the concentration at which inhibition is half-maximal. What is called AUC is the area under the concentration-time curve, a measure of exposure.

The structures appear in SMILES notation. ≈ marks a conversion by molar mass, not a printed value.

`Clc1ccc2c(NCCCCNC(c3ccccc3)c3nnn[nH]3)ccnc2c1` (stereo not drawn) showed an IC50 with Plasmodium falciparum [1] of 6850 nM.
Same read-out and setting: for `Cc1ccc(C(NCCNc2ccnc3cc(Cl)ccc23)c2nnn[nH]2)cc1` (stereo not drawn) the value was 17400 nM.
On to `CC(C)(C)n1nnnc1C(NCCNc1ccnc2cc(Cl)ccc12)c1ccccc1` (stereo not drawn), for which the IC50 is 69 nM in the data set with Plasmodium falciparum [2], 5 nM with Plasmodium falciparum [3] and 38 nM with Plasmodium falciparum [1]. Also, the solubility kinetic at 2 h in data set [4] was 111 µM (≈ 48.4 µg/mL); in data set [5], above 200 µM. Also, the “Ratio IC50” value with Plasmodium falciparum [6] was determined as 7.6.
As to `Clc1ccc2c(NCCNC(c3ccccc3)c3nnn[nH]3)ccnc2c1` (stereo not drawn), the midpoint of inhibition with Plasmodium falciparum [1], the IC50, lay at 14900 nM.
Regarding `Clc1ccc2c(NCCCNC(c3ccccc3)c3nnn[nH]3)ccnc2c1` (stereo not drawn), the IC50 in the data set on Plasmodium falciparum [1] came to 14300 nM.
With `Clc1ccc2c(NCCNC(c3ccc(Cl)c(Cl)c3)c3nnn[nH]3)ccnc2c1` (stereo not drawn), the midpoint of inhibition with Plasmodium falciparum [1], the IC50, lay at 4390 nM. Moreover, the solubility kinetic at 2 h in [4] was 70.1 µM (≈ 31.5 µg/mL); in data set [5], 191 µM (≈ 85.7 µg/mL).
Regarding `CC(C)(C)n1nnnc1C(NCCCNc1ccnc2cc(Cl)ccc12)c1ccccc1` (stereo not drawn), the IC50 in the data set with Plasmodium falciparum [2] worked out at 39 nM; in the data set on Plasmodium falciparum [3], 2 nM; with Plasmodium falciparum [1], 27 nM. In addition, the “Ratio IC50” value in the data set on Plasmodium falciparum [6] amounted to 13.5.
Regarding `CC(C)(C)n1nnnc1C(NCCCCNc1ccnc2cc(Cl)ccc12)c1ccccc1` (stereo not drawn), the IC50 in the data set with Plasmodium falciparum [2] came to 20 nM; with Plasmodium falciparum [3], 2 nM; with Plasmodium falciparum [1], 8 nM. Also, in the data set with Plasmodium falciparum [6], the “Ratio IC50” value turned out to be 4.
`Clc1ccc(C(NCCNc2ccnc3cc(Cl)ccc23)c2nnn[nH]2)cc1` (stereo not drawn) came in with an IC50 in the data set with Plasmodium falciparum [1] of 2380 nM. Besides, the solubility kinetic at 2 h was 164 µM (≈ 67.9 µg/mL) in [4] and above 200 µM in data set [5].
For `CC(C)(C)n1nnnc1C(NCCNc1ccnc2cc(Cl)ccc12)c1ccc(Cl)c(Cl)c1` (stereo not drawn), the hepatic extraction ratio at 40 min, 1 µM in data set [7] and in data set [10] was above 0.8 each time. Moreover, the AUC with Mus musculus [8] was found to be 287 µmol·min/L; in the data set on Mus musculus [12] it was 104 µmol·min/L; in the data set with Mus musculus [14], 222 µmol·min/L; with Mus musculus [21] it was 256 µmol·min/L. Besides, the Activity in the data set with Plasmodium berghei [9] was determined as 44.5%; in the data set on Plasmodium berghei [11], 41.4%; in the data set on Plasmodium berghei [13], 46.9%; in the data set on Plasmodium berghei [18], 22.7%. Besides, the IC50 in the data set on Plasmodium falciparum [2] is 30.5 nM; in the data set on Plasmodium falciparum [3], 0.4 nM; in the data set on Plasmodium falciparum [1], 8 nM; with CHO, 10500 nM. In addition, the Drug metabolism entry (with Liver microsome [15]; in the data set on Liver microsome [16]; in the data set on Liver microsome [17]; in [19]; with Liver microsome [20]; in data set [22]) was “Active” in each case. In addition, the solubility kinetic at 2 h amounted to 25 µM (≈ 12.6 µg/mL) in [4] and 194 µM (≈ 97.9 µg/mL) in data set [5]. Besides, in the data set on Plasmodium falciparum [6], the “Ratio IC50” value amounted to 20.
As for `COc1ccc(C(NCCNc2ccnc3cc(Cl)ccc23)c2nnnn2C(C)(C)C)cc1` (stereo not drawn), the IC50 in the data set with Plasmodium falciparum [2] was determined as 46 nM; in the data set with Plasmodium falciparum [3] it was 3820 nM; in the data set on Plasmodium falciparum [1], 155 nM. The “Ratio IC50” value in the data set on Plasmodium falciparum [6] worked out at 0.041.
`COc1ccc(C(NCCNc2ccnc3cc(Cl)ccc23)c2nnn[nH]2)cc1` (stereo not drawn) returned a half-maximal inhibitory concentration (IC50) in the data set with Plasmodium falciparum [1] of 13200 nM.
In the case of `CCN(CC)CCCC(C)Nc1ccnc2cc(Cl)ccc12` (stereo not drawn) [CHLOROQUINE], in the data set with Plasmodium berghei [23], the Activity came out at 90.6%.

Values taken from ChEMBL document CHEMBL3098028, “Synthesis and in vitro and in vivo pharmacological evaluation of new 4-aminoquinoline-based compounds” (ACS Med Chem Lett, 2013).
